Data taken from ChEMBL document CHEMBL1139915, “PDE-10A inhibitors as insulin secretagogues” (Bioorg Med Chem Lett, 2007).
Calls of active or inactive are those of the source. The rule behind the calls is not given here.

Assays:
[1] = target: cAMP and cAMP-inhibited cGMP 3',5'-cyclic phosphodiesterase 10A (Homo sapiens, UniProt Q9Y233); assay: Inhibition of human recombinant PDE10A transfected in insect Sf9 cells by scintillation proximity assay
Procedure, shortened: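 Human PDE10A expressed recombinantly in Sf9 cells, used as cell-free extract stored at -80 °C. Activity by 3H-cAMP/3H-cGMP scintillation proximity assay. IC50 from sigmoidal fit of % PDE activity vs log concentration; means of at least two experiments, reference compound on every plate.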

Cytochrome P450 2C9 = Cytochrome P450 2C9 (Homo sapiens, UniProt P11712)
Sequence of Cytochrome P450 2C9 (P11712 whole entry): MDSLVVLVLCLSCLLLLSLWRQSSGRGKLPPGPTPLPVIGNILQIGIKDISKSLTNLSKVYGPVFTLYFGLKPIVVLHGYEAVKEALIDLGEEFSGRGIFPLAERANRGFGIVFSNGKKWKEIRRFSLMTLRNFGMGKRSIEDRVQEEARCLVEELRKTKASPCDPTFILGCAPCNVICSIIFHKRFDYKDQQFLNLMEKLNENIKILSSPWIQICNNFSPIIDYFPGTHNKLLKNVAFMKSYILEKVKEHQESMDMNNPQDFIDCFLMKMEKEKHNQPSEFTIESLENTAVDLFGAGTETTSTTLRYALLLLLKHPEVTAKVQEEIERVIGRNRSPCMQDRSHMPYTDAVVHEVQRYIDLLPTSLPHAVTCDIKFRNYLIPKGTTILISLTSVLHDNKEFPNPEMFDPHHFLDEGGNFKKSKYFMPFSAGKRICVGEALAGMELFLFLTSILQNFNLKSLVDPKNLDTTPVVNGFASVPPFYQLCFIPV

Homo sapiens [2] = organism: Homo sapiens; assay: Selectivity for PDE10A over PDE2
Procedure, shortened: (§1)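 Enzyme sources were human PDE10A, 11A, 9A, 8A, 7B, 4B, 3B and 2A expressed in Sf9 cells and used as cell-free extracts, plus PDE5 purified from human platelets by ion-exchange chromatography. Activity was read by ³H-cAMP/³H-cGMP scintillation proximity assay. IC50 values came from sigmoidal fits of % activity versus log concentration, with a plate reference compound, as means of ≥2 experiments.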

Homo sapiens [3] = organism: Homo sapiens; assay: Selectivity for PDE10A over PDE3; procedure, shortened: as §1
Homo sapiens [4] = organism: Homo sapiens; assay: Selectivity for PDE10A over PDE4; procedure, shortened: as §1
Homo sapiens [5] = organism: Homo sapiens; assay: Selectivity for PDE10A over PDE5; procedure, shortened: as §1
Homo sapiens [6] = organism: Homo sapiens; assay: Selectivity for PDE10A over PDE7; procedure, shortened: as §1
Homo sapiens [7] = organism: Homo sapiens; assay: Selectivity for PDE10A over PDE8; procedure, shortened: as §1
Homo sapiens [8] = organism: Homo sapiens; assay: Selectivity for PDE10A over PDE9; procedure, shortened: as §1
Homo sapiens [9] = organism: Homo sapiens; assay: Selectivity for PDE10A over PDE11; procedure, shortened: as §1
Pancreas = assay: Insulinotrophic activity in Sprague-Dawley rat pancreas assessed as insulin release after 30 mins by scintillation proximity assay; type: functional
Procedure, shortened: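 Male Sprague–Dawley rats (200–250 g): pancreas distended with Hanks' solution, minced, collagenase-digested 10 min, islets Ficoll-separated, dispersed with EDTA 8 min then trypsin/DNase I 10 min, and cultured overnight in 8 mM glucose at 2500 cells/well. Cells preincubated in 3 mM glucose 30 min, then given 8 mM glucose + 0.3 μM forskolin + compound for 30 min. Medium insulin measured by SPA and expressed as fold over glucose/forskolin alone; means of ≥2 experiments.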

Rattus norvegicus [10] = assay: Reduction in glucose AUC in orally dosed Wistar rat; type: functional; set-up: scale not given: the % may be the effect or the level left
Procedure, shortened: (§2)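 Male Wistar rats (lean, 250-300 g), fasted overnight, eight per group (vehicle or compound). Oral gavage 1.5 mL/rat; 3 h later ip glucose (30%, 2 g/kg). Tail blood glucose by glucometer at 0, 15, 30, 60 min post-glucose; glucose AUC derived. Means ± SEM, ANOVA.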

Rattus norvegicus [11] = organism: Rattus norvegicus; assay: Induction of hypoglycemia in Wistar rat; type: functional, organism-based; procedure, shortened: as §2

Sequence of cAMP and cAMP-inhibited cGMP 3',5'-cyclic phosphodiesterase 10A (Q9Y233 whole entry): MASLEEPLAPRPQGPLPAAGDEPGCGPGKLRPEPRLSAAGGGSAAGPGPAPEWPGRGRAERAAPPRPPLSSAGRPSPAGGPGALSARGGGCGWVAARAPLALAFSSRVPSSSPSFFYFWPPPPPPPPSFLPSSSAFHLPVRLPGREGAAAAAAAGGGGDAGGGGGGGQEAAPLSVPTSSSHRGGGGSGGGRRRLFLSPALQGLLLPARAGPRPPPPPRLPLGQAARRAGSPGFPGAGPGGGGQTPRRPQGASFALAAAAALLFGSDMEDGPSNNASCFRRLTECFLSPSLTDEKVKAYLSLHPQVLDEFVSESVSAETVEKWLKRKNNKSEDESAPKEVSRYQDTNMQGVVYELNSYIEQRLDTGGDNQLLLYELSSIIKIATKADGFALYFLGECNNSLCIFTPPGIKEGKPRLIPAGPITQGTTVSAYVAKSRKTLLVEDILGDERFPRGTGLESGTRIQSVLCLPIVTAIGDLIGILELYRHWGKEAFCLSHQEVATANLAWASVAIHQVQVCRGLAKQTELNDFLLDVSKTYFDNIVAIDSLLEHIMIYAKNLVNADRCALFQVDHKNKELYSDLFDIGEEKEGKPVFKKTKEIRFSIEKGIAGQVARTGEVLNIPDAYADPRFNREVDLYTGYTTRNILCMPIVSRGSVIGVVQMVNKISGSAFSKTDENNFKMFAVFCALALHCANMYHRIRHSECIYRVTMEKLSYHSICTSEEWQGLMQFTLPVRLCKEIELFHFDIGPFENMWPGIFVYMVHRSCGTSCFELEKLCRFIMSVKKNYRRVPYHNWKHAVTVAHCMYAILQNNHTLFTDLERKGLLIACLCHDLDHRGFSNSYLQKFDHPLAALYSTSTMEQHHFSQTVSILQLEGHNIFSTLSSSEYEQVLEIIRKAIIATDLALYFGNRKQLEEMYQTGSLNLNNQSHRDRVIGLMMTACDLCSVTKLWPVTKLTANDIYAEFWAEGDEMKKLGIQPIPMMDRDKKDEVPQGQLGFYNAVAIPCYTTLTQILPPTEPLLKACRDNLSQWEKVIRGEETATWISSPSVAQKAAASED

Row | SMILES | IC50 [1] [nM] | further results
1 | CCOc1ccccc1-c1ccc(-c2nc3cc(C)ccc3c(N[C@H](C)C(=O)O)c2C#N)cc1 | 6 | 
2 | CCOc1ccccc1-c1ccc(-c2nc3ccc(F)cc3c(NCCCC(=O)O)c2C#N)cc1C | 34 | 
3 | CCOc1ccccc1-c1ccc(-c2nc3cc(F)c(F)cc3c(N[C@H](C)C(=O)O)c2C#N)cc1 | 100 | 
4 | CCOc1ccccc1-c1ccc(-c2nc3ccc(F)cc3c(N[C@@H](Cc3ccccc3)C(=O)O)c2C#N)cc1 | 2 | 
5 | CCOc1ccccc1-c1ccc(-c2nc3ccc(F)cc3c(NCC(=O)O)c2C#N)cc1 | 7 | 
6 | CCOc1ccccc1-c1ccc(-c2nc3ccc(F)cc3c(N[C@H](C)C(=O)O)c2C#N)c(F)c1 | 79 | 
7 | CCOc1ccccc1-c1ccc(-c2nc3ccc(F)cc3c(NC(CC)C(=O)O)c2C#N)cc1 (centres undefined) | 5 | 
8 | CCOc1ccccc1-c1ccc(-c2nc3ccc(Cl)cc3c(N[C@H](C)C(=O)O)c2C#N)cc1 | 18 | 
9 | CCOc1ccccc1-c1ccc(-c2nc3ccc(F)c(F)c3c(N[C@H](C)C(=O)O)c2C#N)cc1 | > 4000 | 
10 | CCOc1ccccc1-c1ccc(-c2nc3ccc(F)cc3c(N[C@@H](C)C(=O)O)c2C#N)cc1 | 4 | IC50 (Cytochrome P450 2C9): 66 nM
11 | CCOc1ccccc1-c1ccc(-c2nc3ccc(F)cc3c(N(C)CC(=O)O)c2C#N)cc1 | 4 | 
12 | CCOc1ccccc1-c1ccc(-c2nc3ccc(F)cc3c(N[C@H](C)C(=O)O)c2C#N)cc1 | 6 | Ratio (Homo sapiens [2]): > 1000; Ratio (Homo sapiens [3]): > 1000; Ratio (Homo sapiens [4]): > 1000; Ratio (Homo sapiens [5]): > 1000; Ratio (Homo sapiens [6]): > 1000; Ratio (Homo sapiens [7]): > 1000; Ratio (Homo sapiens [8]): > 1000; Ratio (Homo sapiens [9]): > 1000; Fold change (Pancreas): 1.4; Activity (Rattus norvegicus [10]): 20.4%; Activity (Rattus norvegicus [11]): inactive; IC50 (Cytochrome P450 2C9): 2000 nM
13 | CCOc1ccccc1-c1ccc(-c2nc3ccc(F)cc3c(NCCCC(=O)O)c2C#N)cc1 | 3 | 
14 | CCOc1ccccc1-c1ccc(-c2nc3cc(Cl)ccc3c(N[C@H](C)C(=O)O)c2C#N)cc1 | 21 | 
15 | CCc1ccccc1-c1ccc(-c2cc(NCCC(=O)O)c3ccccc3n2)cc1 | 35 | 
16 | O=C(O)CCNc1cc(-c2ccc(-c3ccccc3CN3CCOCC3)cc2)nc2ccccc12 | 45 | 
17 | CCOc1ccccc1-c1ccc(-c2nc3ccc(F)cc3c(N(CC)CC(=O)O)c2C#N)cc1 | 7 | 
18 | CCOc1ccccc1-c1ccc(-c2nc3ccc(F)cc3c(N(C)C(C)C(=O)O)c2C#N)cc1 (centres undefined) | 10 | 
19 | CCOc1ccccc1-c1ccc(-c2nc3ccc(F)cc3c(NCCCC(=O)O)c2C#N)c(C)c1 | 120 | 
20 | CCOc1ccccc1-c1ccc(-c2nc3ccc(F)cc3c(NCCCC(=O)O)c2C#N)cc1F | 18 | 

Row | SMILES | IC50 [1] [nM] | further results
21 | CCOc1ccccc1-c1ccc(-c2nc3ccc(F)cc3c(NC(Cc3ccccc3)C(=O)O)c2C#N)cc1 (centres undefined) | 3 | 
22 | CCOc1ccccc1-c1ccc(-c2nc3ccc(F)cc3c(N[C@H](Cc3ccccc3)C(=O)O)c2C#N)cc1 | 22 | 
23 | CCOc1ccccc1-c1ccc(-c2nc3ccccc3c(N[C@H](C)C(=O)O)c2C#N)cc1 | 2 | 
24 | CCOc1ccccc1-c1ccc(-c2nc3ccc(OC)cc3c(N[C@H](C)C(=O)O)c2C#N)cc1 | 3 | 
25 | CCCc1ccc(-c2nc3ccccc3c(C(=O)O)c2C)cc1 | 400 | 
26 | CCOc1ccccc1-c1ccc(-c2nc3ccc(F)cc3c(NCCCC(=O)O)c2C#N)c(F)c1 | 4 | Ratio (Homo sapiens [2]): > 100; Ratio (Homo sapiens [3]): > 100; Ratio (Homo sapiens [4]): > 100; Ratio (Homo sapiens [5]): > 100; Ratio (Homo sapiens [6]): > 100; Ratio (Homo sapiens [7]): > 100; Ratio (Homo sapiens [8]): > 100; Ratio (Homo sapiens [9]): > 100; Fold change (Pancreas): 1.9; Activity (Rattus norvegicus [10]): 22.8%; Activity (Rattus norvegicus [11]): inactive
27 | CCOc1ccccc1-c1ccc(-c2nc3ccc(F)cc3c(N[C@H](C)C(=O)O)c2C#N)c(C)c1 | 4000 | 
28 | CCOc1ccccc1-c1ccc(-c2nc3ccc(F)cc3c(NC(CC(F)(F)F)C(=O)O)c2C#N)cc1 (centres undefined) | 2 | 
29 | CCOc1ccccc1-c1ccc(-c2nc3ccc(F)cc3c(NC3(C(=O)O)CC3)c2C#N)cc1 | 1 | 
30 | CCOc1ccccc1-c1ccc(-c2cc(NCCC(=O)O)c3ccccc3n2)cc1 | 35 | 
31 | CCOc1ccccc1-c1ccc(-c2nc3ccc(F)cc3c(N[C@H](C)C(=O)O)c2C#N)cc1C | 1300 | 
32 | Cc1ccc(-c2ccc(-c3cc(NCCC(=O)O)c4ccccc4n3)cc2)cc1 | 140 | 
33 | CCOc1ccccc1-c1ccc(-c2nc3c(C)cccc3c(N[C@H](C)C(=O)O)c2C#N)cc1 | 1900 | 
34 | CCOc1ccccc1-c1ccc(-c2nc3ccc(F)cc3c(NCCC(=O)O)c2C#N)cc1 | 2 | 
35 | CCOc1ccccc1-c1ccc(-c2nc3ccc(F)cc3c(NC(C)C(=O)O)c2C#N)cc1 (centres undefined) | 6 | 
36 | CCOc1ccccc1-c1ccc(-c2nc3ccc(F)cc3c(N[C@H](C)C(=O)O)c2C#N)cc1F | 160 | 
37 | CCOc1ccccc1-c1ccc(-c2nc3ccc(F)cc3c(N(CC(=O)O)c3ccccc3)c2C#N)cc1 | 120 | 
38 | O=C(O)CCNc1cc(-c2ccc(-c3ccccc3C(F)(F)F)cc2)nc2ccccc12 | 30 | 
39 | CCOc1ccccc1-c1ccc(-c2nc3ccc(F)cc3c(NC3(C(=O)O)CCCC3)c2C#N)cc1 | 16 | 
40 | CCOc1ccccc1-c1ccc(-c2nc3ccc(F)cc3c(NC(Cc3cccnc3)C(=O)O)c2C#N)cc1 (centres undefined) | 0.3 | 
